The source of these data is PMC3046310 (Bioconjugate chemistry, 2010).

For data set [1], the target named is T1, MC1R (Mus musculus, UniProt Q01727). Conditions: previous studies; ref [19]; cited from earlier work.
The target of data set [2] is T1, MC1R. As to the kind of experiment: In vitro cell binding assay. More on the design: species or system murine. The following applies: B16F10 cells. The procedure, abridged:
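B16F10 cells were grown in high-glucose DMEM with 10% FBS and penicillin/streptomycin at 37 °C and 5% CO2. Cells (0.5 × 10^6) were resuspended in DMEM with 25 mM HEPES, 0.2% BSA and 0.3 mM 1,10-phenanthroline. They were incubated for 90 min at 37 °C with test compound (10^−12–10^−6 M) and ~40,000 cpm 125I-(Tyr2)-NDP. Cells were washed three times with ice-cold PBS and counted. IC50 was taken as the competitor concentration giving 50% inhibition of radioligand binding.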

Another data set deals with A375M human melanoma. As to the kind of experiment: Biodistribution in Foxn1 nude mice bearing A375M tumors. The class given is in vivo.
Another data set deals with B16F10 murine melanoma. As to the kind of experiment: Biodistribution in C57BL/6 mice bearing B16F10 tumors. Type of data set: in vivo. The procedure, abridged: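 Male C57BL/6 mice, 5–6 weeks old, were given 1 × 10^6 B16F10 cells in the right flank. At tumor diameter ~8 mm, 110–130 μCi (4.07–4.81 MBq) 18F tracer in PBS (0.01 M, pH 7.4) was injected i.v. into the tail vein. Mice (n=3) were killed by CO2 at 1, 2 and 4 h p.i. Tumor, blood and organs were weighed and γ-counted, giving %ID/g. Groups were compared by unpaired Student's t-test.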

The test system of the next data set is B16F10 tumors. Put plainly: Small-animal PET imaging of mice bearing B16F10 tumors. The class given is in vivo, murine. The following applies: for PET tumor delineation / image quality: B16F10 tumors, 1 and 2 h p.i. In outline:
(§1)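 Mice bearing B16F10 or A375M tumors received 110–130 μCi (4.07–4.81 MBq) 18F tracer via the tail vein. At 1 and 2 h p.i., mice under 2% isoflurane were placed prone for 5-min static small-animal PET scans, reconstructed by 2D OSEM without attenuation correction. ROIs drawn on decay-corrected coronal images were converted to %ID/g using a calibration constant, assuming 1 g/mL tissue density.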

For a further data set, the system named is A375M melanoma. Put plainly: Small-animal PET imaging of mice bearing A375M tumors. The class given is in vivo, human. In outline: as §1
Where [3] appears, read: Foxn1 nude mice, A375M, 2 h p.i., i.v. 110-130 μCi, mean ± SD, n = 3.
[4] abbreviates: C57BL/6 mice, B16F10, 2 h p.i., i.v. 110-130 μCi, mean ± SD, n = 3.

“Also recorded” adds a separate entry of the source.

T1 sequence (Q01727 whole entry): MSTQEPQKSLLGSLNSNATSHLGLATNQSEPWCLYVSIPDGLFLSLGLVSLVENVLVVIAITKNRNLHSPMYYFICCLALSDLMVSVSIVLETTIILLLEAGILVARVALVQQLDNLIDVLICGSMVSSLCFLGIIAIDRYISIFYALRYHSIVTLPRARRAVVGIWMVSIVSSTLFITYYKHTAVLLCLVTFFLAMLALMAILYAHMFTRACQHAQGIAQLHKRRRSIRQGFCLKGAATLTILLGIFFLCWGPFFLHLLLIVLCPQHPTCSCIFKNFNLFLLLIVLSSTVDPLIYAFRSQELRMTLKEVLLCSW

For “Ac-d,Lys-ReCCMSH(Arg^11) (sidechain bridge or staple) [RMSH-2]”, the “MC1R binding affinity of unconjugated RMSH isomers” value at MC1R [1] was “high MC1R binding affinity in nanomolar (nM) range”.

As for “Ac-d,Lys-ReCCMSH(Arg^11) (sidechain bridge or staple) [RMSH-1]”, the “MC1R binding affinity of unconjugated RMSH isomers” value at MC1R [1] is “high MC1R binding affinity in nanomolar (nM) range”.

With `CC(=O)N[C@H](CCCCNC(=O)C(C)F)C(=O)N[C@@H](CS)C(=O)N[C@@H](CS)C(=O)N[C@@H](CCC(=O)O)C(=O)N[C@@H](Cc1c[nH]cn1)C(=O)N[C@H](Cc1ccccc1)C(=O)N[C@@H](CCCNC(=N)N)C(=O)N[C@@H](Cc1c[nH]c2ccccc12)C(=O)N[C@@H](CS)C(=O)N[C@@H](CCCNC(=N)N)C(=O)N1CCC[C@H]1C(=O)N[C@H](C(N)=O)C(C)C` (some centres unmarked) [^19F-FP-RMSH-1], the “receptor binding affinity” value on MC1R [2] is “within low nM range”.

Regarding `CC(=O)N[C@H](CCCCNC(=O)C(C)F)C(=O)N[C@@H](CS)C(=O)N[C@@H](CS)C(=O)N[C@@H](CCC(=O)O)C(=O)N[C@@H](Cc1c[nH]cn1)C(=O)N[C@H](Cc1ccccc1)C(=O)N[C@@H](CCCNC(=N)N)C(=O)N[C@@H](Cc1c[nH]c2ccccc12)C(=O)N[C@@H](CS)C(=O)N[C@@H](CCCNC(=N)N)C(=O)N1CCC[C@H]1C(=O)N[C@H](C(N)=O)C(C)C` (some centres unmarked) [^18F-FP-RMSH-1], in the data set on A375M human melanoma (2 h p.i., P < 0.01), the “A375M tumor uptake compared with B16F10 tumors” value was “significantly lower than in B16F10 tumors”. In the data set with A375M human melanoma (setting [3]), this compound displayed a Heart uptake of 0.41 ± 0.19 %ID/g, an Intestine uptake of 0.40 ± 0.19 %ID/g, a Liver uptake of 0.69 ± 0.21 %ID/g and a Pancreas uptake of 0.78 ± 0.49 %ID/g. Further, in the data set with B16F10 murine melanoma (B16F10 model), the “Muscle uptake” value was “low uptake in muscle”; the “blood clearance” value was “rapid blood clearance”; the “lung and liver uptake compared with ^18F-FB-RMSH-1” value was “much lower uptake in lung and liver”; the “tumor-to-blood and tumor-to-muscle ratios compared with ^18F-FB-RMSH-1” value is “Much higher tumor-to-blood and tumor-to-muscle ratios”. For the same compound, the “kidney uptake compared with ^18F-FB-RMSH-1” value in the data set with B16F10 murine melanoma (B16F10 tumor bearing mice, P < 0.05) is “lower kidney uptake”. Further, the “Tumor / Muscle uptake ratio” value in the data set with B16F10 murine melanoma (setting [4]) was 9.36 ± 3.98. The “PET liver and kidney uptake” value with B16F10 tumors (B16F10, 1 and 2 h p.i.) is “moderate to high uptake in liver and kidney”. The “PET tumor delineation / image quality” value in the data set on B16F10 tumors is “Improved quality of PET images; also recorded: clearly delineated over the background at 1 and 2 h p.i”. Also, in the data set with A375M melanoma (1 and 2 h, compared with B16F10 tumor bearing mice), the “PET tumor uptake and tumor-to-background ratio, A375M” value is “much lower tumor uptake and poor tumor-to-background ratio”. In addition, in the data set on A375M melanoma (1 and 2 h p.i.), the “PET kidney activity accumulation, A375M” value is “high activity accumulation in kidneys” and the “PET visibility of A375M tumor” value is given as “barely discernable; also recorded: barely noticeable”.

Regarding `CC(=O)N[C@H](CCCCNC(=O)C(C)F)C(=O)N[C@@H](CS)C(=O)N[C@@H](CS)C(=O)N[C@@H](CCC(=O)O)C(=O)N[C@@H](Cc1c[nH]cn1)C(=O)N[C@H](Cc1ccccc1)C(=O)N[C@@H](CCCNC(=N)N)C(=O)N[C@@H](Cc1c[nH]c2ccccc12)C(=O)N[C@@H](CS)C(=O)N[C@@H](CCCNC(=N)N)C(=O)N1CCC[C@H]1C(=O)N[C@H](C(N)=O)C(C)C` (some centres unmarked) [^18F-FP-RMSH-2], the “liver and lung uptake compared with ^18F-FB-RMSH-2, A375M” value in the data set with A375M human melanoma ("in both models" (P < 0.05), A375M model) was “lower”. Moreover, in the data set with A375M human melanoma (A375M model, P < 0.05), the “liver and kidney uptake compared with ^18F-FP-RMSH-1, A375M” value is “higher uptake in liver and kidney”. In addition, in the data set with A375M human melanoma (setting [3]), the Blood uptake came out at 0.20 ± 0.09 %ID/g, the Bone uptake was 0.25 ± 0.12 %ID/g, the Brain uptake is recorded as 0.04 ± 0.01 %ID/g and the Heart uptake worked out at 0.18 ± 0.07 %ID/g. In the data set on A375M human melanoma (setting [3]), this compound had an Intestine uptake of 0.17 ± 0.00 %ID/g, a Liver uptake of 1.66 ± 0.08 %ID/g, a Lung uptake of 0.47 ± 0.21 %ID/g and a Muscle uptake of 0.10 ± 0.02 %ID/g. Also, in the data set with A375M human melanoma (setting [3]), the Pancreas uptake came to 0.09 ± 0.01 %ID/g, the Spleen uptake turned out to be 0.27 ± 0.03 %ID/g, the Stomach uptake is reported as 0.52 ± 0.50 %ID/g and the “Tumor / Blood uptake ratio” value was determined as 2.90 ± 0.04. In addition, the “Tumor / Muscle uptake ratio” value in the data set with A375M human melanoma (setting [3]) is on record as 6.40 ± 2.66. The “liver and lung uptake compared with ^18F-FB-RMSH-2, B16F10” value in the data set on B16F10 murine melanoma ("in both models" (P < 0.05), B16F10 model) is “lower”. In the data set with B16F10 murine melanoma (setting [4]), this compound displayed a Blood uptake of 0.31 ± 0.11 %ID/g, a Bone uptake of 0.52 ± 0.08 %ID/g, a Brain uptake of 0.04 ± 0.01 %ID/g and a Heart uptake of 0.21 ± 0.06 %ID/g. In the data set with B16F10 murine melanoma (setting [4]), this compound showed an Intestine uptake of 0.91 ± 0.33 %ID/g, a Lung uptake of 0.64 ± 0.15 %ID/g, a Muscle uptake of 0.20 ± 0.05 %ID/g and a Pancreas uptake of 0.10 ± 0.03 %ID/g. Also, in the data set with B16F10 murine melanoma (setting [4]), the Spleen uptake is 0.53 ± 0.03 %ID/g, the Stomach uptake was determined as 0.42 ± 0.14 %ID/g, the “Tumor / Blood uptake ratio” value worked out at 2.74 ± 0.80 and the “Tumor / Muscle uptake ratio” value was 3.98 ± 1.09. Further, the “liver uptake compared with ^18F-FP-RMSH-1” value in the data set with B16F10 murine melanoma (biodistribution, 2 h) is given as “higher uptake in liver”. The “PET tumor uptake compared with ^18F-FP-RMSH-1” value in the data set with B16F10 tumors (B16F10, 1 and 2 h, ROI quantification, P < 0.01) is “much lower tumor uptake”. For the same compound, the “PET liver and kidney uptake” value with B16F10 tumors (B16F10, 1 and 2 h p.i.) is “moderate to high uptake in liver and kidney”. Also, the “PET kidney uptake compared with ^18F-FP-RMSH-1” value with B16F10 tumors (B16F10, 1 and 2 h p.i., ROI quantification, n = 3, P < 0.01) is on record as “much higher uptake in kidney”. The “PET tumor delineation / image quality” value with B16F10 tumors is given as “much less prominent tumor uptake”.

As to `CC(=O)N[C@H](CCCCNC(=O)C(C)F)C(=O)N[C@@H](CS)C(=O)N[C@@H](CS)C(=O)N[C@@H](CCC(=O)O)C(=O)N[C@@H](Cc1c[nH]cn1)C(=O)N[C@H](Cc1ccccc1)C(=O)N[C@@H](CCCNC(=N)N)C(=O)N[C@@H](Cc1c[nH]c2ccccc12)C(=O)N[C@@H](CS)C(=O)N[C@@H](CCCNC(=N)N)C(=O)N1CCC[C@H]1C(=O)N[C@H](C(N)=O)C(C)C` (some centres unmarked) [^19F-FP-RMSH-2], on MC1R [2], the “receptor binding affinity” value is reported as “within low nM range”.
